Measurements as given in ChEMBL document CHEMBL1149168, “Discovery and evaluation of potent P1 aryl heterocycle-based thrombin inhibitors” (J Med Chem, 2004).
pKi: −log10 of the molar value.

Tests used:
Prothrombin = Prothrombin (Homo sapiens, UniProt P00734); test: Inhibitory potency against human thrombin
[1] = Ability to double the activated partial thromboplastin time (2x APTT) in human plasma; assay type: functional
[2] = Half-life of compound in dog following p.o. administration of 0.5 mg/kg; assay type: ADME, organism-based, Canis lupus familiaris; design: dose 0.5 mg/kg, route oral; conditions: in vivo, po
How it was run: (§1)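 Male beagle dogs (10–12 kg), fasted overnight, were given the inhibitor orally at the stated mg/kg as a solution or suspension in 0.5% methocel. Plasma was stored at –20 °C until HPLC analysis.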

[3] = Maximum plasma concentration of compound in dog following p.o. administration of 0.5 mg/kg; assay type: ADME, organism-based, Canis lupus familiaris; design: dose 0.5 mg/kg, route oral; conditions: po; how it was run: as §1
[4] = Maximum plasma concentration of compound in dog following p.o. administration of 1 mg/kg; assay type: ADME, organism-based, Canis lupus familiaris; design: dose 1 mg/kg, route oral; conditions: po; how it was run: as §1
[5] = Half-life of compound in dog following p.o. administration of 1 mg/kg; assay type: ADME, organism-based, Canis lupus familiaris; design: dose 1 mg/kg, route oral; conditions: in vivo, po; how it was run: as §1
Coagulation factor X = Coagulation factor X (Homo sapiens, UniProt P00742); test: Inhibitory potency of compound against human Coagulation factor Xa
[6] = Half-life of compound in dog following p.o. administration of 0.95 mg/kg; assay type: ADME, organism-based, Canis lupus familiaris; design: dose 0.95 mg/kg, route oral; conditions: in vivo, po; how it was run: as §1
[7] = Maximum plasma concentration of compound in dog following p.o. administration of 0.95 mg/kg; assay type: ADME, organism-based, Canis lupus familiaris; design: dose 0.95 mg/kg, route oral; conditions: po; how it was run: as §1
[8] = Oral bioavailability in dog; assay type: ADME, organism-based, Canis lupus familiaris; conditions: in vivo
[9] = Half life of compound in dog following oral administration; assay type: ADME, organism-based, Canis lupus familiaris; conditions: in vivo; how it was run: as §1
[10] = Maximum plasma concentration of compound in dog following p.o. administration of 0.9 mg/kg; assay type: ADME, organism-based, Canis lupus familiaris; design: dose 0.9 mg/kg, route oral; conditions: po; how it was run: as §1
[11] = Half-life of compound in dog following p.o. administration of 0.9 mg/kg; assay type: ADME, organism-based, Canis lupus familiaris; design: dose 0.9 mg/kg, route oral; conditions: in vivo, po; how it was run: as §1
Canis familiaris = species on record: Canis familiaris; test: Half life of compound in dog was determined; assay type: ADME, organism-based, Canis lupus familiaris; conditions: in vivo
[12] = Oral bioavailability of compound in rat; assay type: ADME, organism-based; conditions: in vivo
[13] = Oral bioavailability of compound in rhesus macaques; assay type: ADME, organism-based, Macaca mulatta; conditions: rhesus monkey, in vivo

Chain of Coagulation factor X (P00742 41-179 limits assumed): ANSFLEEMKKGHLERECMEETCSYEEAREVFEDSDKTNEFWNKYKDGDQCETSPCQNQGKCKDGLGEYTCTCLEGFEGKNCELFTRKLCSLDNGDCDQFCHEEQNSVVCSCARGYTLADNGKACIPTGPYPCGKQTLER
Chain of Coagulation factor X (P00742 235-488 limits assumed): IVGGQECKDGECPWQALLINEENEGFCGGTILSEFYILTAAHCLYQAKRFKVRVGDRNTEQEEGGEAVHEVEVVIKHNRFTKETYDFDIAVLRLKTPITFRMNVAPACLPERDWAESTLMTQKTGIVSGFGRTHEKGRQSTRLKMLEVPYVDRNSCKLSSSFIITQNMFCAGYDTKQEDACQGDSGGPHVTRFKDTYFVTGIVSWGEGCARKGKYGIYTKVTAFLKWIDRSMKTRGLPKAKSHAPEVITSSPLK

Row | SMILES | pKi (Prothrombin) | 2x APTT [1] [µM] | further results
1 | Cc1ccc(NS(=O)(=O)Cc2ccccc2)c(=O)n1CC(=O)NCc1cc(Cl)ccc1-n1cncn1 | 9.80 | 0.36 | 
2 | N[C@H](Cc1ccccc1)C(=O)N1CCC[C@H]1CC(=O)NCc1ccccc1-n1cncn1 | 8.97 |  | 
3 | O=C(Cn1ccnc(NCC(F)(F)c2ccccn2)c1=O)NCc1ccccc1-n1cncn1 | 7.80 | 2.06 | 
4 | O=C(Cn1ccnc(NCC(F)(F)c2cccc[n+]2[O-])c1=O)NCc1cc(Cl)ccc1-n1cncn1 | 10.07 | 0.26 | 
5 | O=C(Cn1c(Cl)cnc(NCC(F)(F)c2ccccn2)c1=O)NCc1cccc(Cl)c1 | 9.36 | 0.79 | 
6 | O=C(Cn1c(Cl)cnc(NCC(F)(F)c2ccccn2)c1=O)NCc1ncccc1-n1cnnn1 | 9.85 | 0.25 | 
7 | O=C(Cn1c(Cl)cnc(NCC(F)(F)c2ccccn2)c1=O)NCc1ccccc1-n1ccnc1 | 8.20 | 1.29 | 
8 | O=C(Cn1c(Cl)cnc(NCC(F)(F)c2cccc[n+]2[O-])c1=O)NCc1ccccc1-n1cnnn1 | 10.30 | 0.2 | 
9 | O=C(Cn1c(Cl)cnc(NCC(F)(F)c2ccccn2)c1=O)NCc1ccccc1-c1nnn[nH]1 | 6.03 |  | 
10 | O=C(Cn1c(Cl)cnc(NCC(F)(F)c2ccccn2)c1=O)NCc1ccccc1-n1cncn1 | 9.35 | 0.23 | half-life [2]: 3.5 h; Cmax [3]: 1.13 µM
11 | Cn1nnnc1-c1ccccc1CNC(=O)Cn1c(Cl)cnc(NCC(F)(F)c2ccccn2)c1=O | 8.92 | 0.34 | 
12 | N[C@H](Cc1ccccc1)C(=O)N1CCC[C@H]1CC(=O)NCc1cc(Cl)ccc1-n1cnnn1 | 9.48 | 0.23 | 
13 | O=C(Cn1c(Cl)cnc(NCC(F)(F)c2cccc[n+]2[O-])c1=O)NCc1ccccc1-n1cncn1 | 9.68 | 0.29 | Cmax [4]: 0.86 µM; half-life [5]: 1.4 h
14 | O=C(Cn1ccnc(NCC(F)(F)c2cccc[n+]2[O-])c1=O)NCc1ccccc1-n1cncn1 | 8.14 | 0.98 | 
15 | O=C(Cn1ccnc(NCC(F)(F)c2ccccn2)c1=O)NCc1cc(Cl)ccc1-n1cnnn1 | 10.48 | 0.2 | pKi (Coagulation factor X): 8.00; half-life [6]: 2 h; Cmax [7]: 1.31 µM
16 | O=C(Cn1c(Cl)cnc(NCC(F)(F)c2cccc[n+]2[O-])c1=O)NCc1cc(Cl)ccc1-n1cnnn1 |  | 0.13 | 
17 | O=C(Cn1c(Cl)cnc(NCC(F)(F)c2ccccn2)c1=O)NCc1ccccc1-c1c[nH]cn1 | 8.38 | 1.83 | 
18 | N[C@@H](C(=O)N1CCC[C@H]1C(=O)NCc1cc(Cl)ccc1Cl)C(c1ccccc1)c1ccccc1 | 8.52 |  | bioavailability [8]: 45%; half-life [9]: 1.67 h
19 | Cc1ccc(NS(=O)(=O)Cc2ccccc2)c(=O)n1CC(=O)NCc1ccccc1-n1cncn1 | 8.14 | 1.06 | 
20 | N[C@H](Cc1ccccn1)C(=O)N1CCC[C@H]1CC(=O)NCc1ccccc1-n1cncn1 | 8.70 | 0.39 | 
21 | O=C(Cn1c(Cl)cnc(NCC(F)(F)c2ccccn2)c1=O)NCc1ccccc1-n1cnnn1 | 10.02 | 0.22 | 

Row | SMILES | pKi (Prothrombin) | 2x APTT [1] [µM] | further results
22 | O=C(Cn1c(Cl)cnc(NCC(F)(F)c2ccccn2)c1=O)NCc1ncccc1-n1cncn1 | 9.18 | 0.33 | 
23 | Cc1ccc(NS(=O)(=O)Cc2ccccc2)c(=O)n1CC(=O)NCc1cc(Cl)ccc1-n1cnnn1 | 10.74 | 0.23 | pKi (Coagulation factor X): 7.96
24 | O=C(Cn1c(Cl)cnc(NCC(F)(F)c2ccccn2)c1=O)NCc1cc(Cl)ccc1-n1cncn1 | > 11.00 | 0.17 | 
25 | O=C(Cn1c(Cl)cnc(NCC(F)(F)c2ccccn2)c1=O)NCc1ccccc1 | 7.92 | 2.68 | 
26 | Cn1nnc(-c2ccccc2CNC(=O)Cn2c(Cl)cnc(NCC(F)(F)c3ccccn3)c2=O)n1 | 8.24 | 1.72 | 
27 | Cc1ccc(-n2cncn2)c(CNC(=O)CN2C=CN=C(NCC(F)(F)c3ccccn3)C2)c1 | 9.62 | 0.33 | Cmax [10]: 1.04 µM; half-life [11]: 1.2 h
28 | O=C(Cn1c(Cl)cnc(NCC(F)(F)c2ccccn2)c1=O)NCc1ccccc1-n1cnnc1 | 8.46 | 0.52 | 
29 | O=C(Cn1c(Cl)cnc(NCC(F)(F)c2ccccn2)c1=O)NCc1ccccc1-c1csnn1 | 9.08 | 0.6 | 
30 | O=C(Cn1c(Cl)cnc(NCC(F)(F)c2ccccn2)c1=O)NCc1ccccc1-c1cc[nH]n1 | 8.25 | 2.08 | 
31 | N[C@H](Cc1ccccn1)C(=O)N1CCC[C@H]1CC(=O)NCc1cc(Cl)ccc1-n1cnnn1 | 9.40 | 0.2 | 
32 | O=C(Cn1c(Cl)cnc(NCC(F)(F)c2ccccn2)c1=O)NCc1ccccc1-c1ncc[nH]1 | 8.14 | 2.88 | 
33 | O=C(Cn1c(Cl)cnc(NCC(F)(F)c2ccccn2)c1=O)NCc1cc(Cl)ccc1-n1cnnn1 | 11.82 | 0.18 | 
34 | O=C(Cn1c(Cl)cnc(NCC(F)(F)c2ccccn2)c1=O)NCc1ccccc1-n1cccn1 | 8.16 | 1.9 | 
35 | Cc1ccc(NS(=O)(=O)Cc2ccccc2)c(=O)n1CC(=O)NCc1ccccc1-n1cnnn1 | 8.85 | 0.37 | 
36 | O=C(Cn1ccnc(NCC(F)(F)c2ccccn2)c1=O)NCc1ccccc1-n1cnnn1 | 8.57 | 0.52 | 
37 | O=C(Cn1ccnc(NCC(F)(F)c2cccc[n+]2[O-])c1=O)NCc1cc(Cl)ccc1-n1cnnn1 | 10.89 | 0.12 | pKi (Coagulation factor X): 8.30
38 | O=C(Cn1c(Cl)cnc(NCC(F)(F)c2cccc[n+]2[O-])c1=O)NCc1cc(Cl)ccc1-n1cncn1 | > 11.00 | 0.2 | 
39 | O=C(Cn1ccnc(NCC(F)(F)c2cccc[n+]2[O-])c1=O)NCc1ccccc1-n1cnnn1 | 8.96 | 0.42 | pKi (Coagulation factor X): 6.43
40 | O=C(Cn1c(Cl)cnc(NCC(F)(F)c2ccccn2)c1=O)NCc1ncccc1F [DPOC-4088] |  |  | T1/2 (Canis familiaris): 4.5 h
41 | Cc1nc(N)ccc1CNC(=O)Cn1c(C)cnc(NCCc2ccccc2)c1=O [L-375378] |  |  | bioavailability [12]: 42%; bioavailability [13]: 60%; bioavailability [8]: 91%
